In ChEMBL document CHEMBL2176965, “Synthesis and biological investigations of nitric oxide releasing nateglinide and meglitinide type II antidiabetic prodrugs: in-vivo antihyperglycemic activities and blood pressure lowering studies” (J Med Chem, 2012):
Calls of active or inactive are those of the source. The rule behind the calls is not given here.

Legend:
[1] = tested on: Mus musculus; assay: Antihypertensive activity in C57BL/6 mouse assessed as reduction in diastolic blood pressure at 63.01 umol/kg, po after 1 to 3 hrs; assay type: functional, organism-based; settings: Artery
[2] = tested on: Mus musculus; assay: Antihypertensive activity in C57BL/6 mouse assessed as reduction in mean blood pressure at 63.01 umol/kg, po after 1 to 3 hrs; assay type: functional, organism-based
[3] = tested on: Rattus norvegicus; assay: Antihyperglycemic activity in streptozotocin-induced diabetic Sprague-Dawley rat assessed as reduction in blood glucose level at 63.01 umol/kg, po after 24 hrs relative to control; assay type: functional, organism-based
Outline: (§1)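 Male Sprague−Dawley rats (300−350 g) made diabetic with streptozotocin 65 mg/kg ip in citrate buffer pH 4.5, nonfasting. Animals with blood glucose 20−30 mmol/L at 48 h were selected, n = 4 per group. Oral dose 63.01 μmol/kg in water with 1% methyl cellulose; vehicle controls. Tail-vein glucose read by glucometer at 1, 3, 6, 24 h; change expressed as % of the 0 h level.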

[4] = Induction of NO release in PBS buffer in presence of rat serum at pH 7.4 incubated for 24 hrs; parameters: concentration or dose not given beside the values; settings: pH 7.4, 24 h
Outline: (§2)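 Compound (2.4 mL of 5.0 × 10−2 mM) incubated at 37 °C in PBS pH 7.4 with 90 μL rat serum, a source of nonspecific esterases, for 1, 3, 6 or 24 h. NO measured as nitrite by Griess reaction and expressed as % released.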

[5] = Induction of NO release in PBS buffer in presence of rat serum at pH 7.4 incubated for 6 hrs; parameters: concentration or dose not given beside the values; settings: pH 7.4, 6 h; outline: as §2
[6] = Induction of NO release in PBS buffer in presence of rat serum at pH 7.4 incubated for 1 hr; parameters: concentration or dose not given beside the values; settings: pH 7.4, 1 h; outline: as §2
[7] = Induction of NO release in PBS buffer at pH 7.4 incubated for 24 hrs; assay type: physicochemical; parameters: concentration or dose not given beside the values; settings: pH 7.4, 24 h
Outline: (§3)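 Compound (2.4 mL of 5.0 × 10−2 mM) incubated at 37 °C in phosphate buffer pH 7.4 for 1, 4, 6 or 24 h. Released NO quantified indirectly as nitrite by Griess reaction and expressed as % NO released.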

[8] = Induction of NO release in PBS buffer at pH 7.4 incubated for 6 hrs; assay type: physicochemical; parameters: concentration or dose not given beside the values; settings: pH 7.4, 6 h; outline: as §3
[9] = Induction of NO release in PBS buffer at pH 7.4 incubated for 4 hrs; assay type: physicochemical; parameters: concentration or dose not given beside the values; settings: pH 7.4, 4 h; outline: as §3
[10] = Induction of NO release in PBS buffer at pH 7.4 incubated for 1 hr; assay type: physicochemical; parameters: concentration or dose not given beside the values; settings: pH 7.4, 1 h; outline: as §3
[11] = tested on: Mus musculus; assay: Effect on heart rate in C57BL/6 mouse at 63.01 umol/kg, po after 6 hrs (reference value: 439 bpm); assay type: ADME, organism-based; settings: in vivo
[12] = tested on: Mus musculus; assay: Effect on heart rate in C57BL/6 mouse at 63.01 umol/kg, po after 3 hrs (reference value: 448 bpm); assay type: ADME, organism-based; settings: in vivo
[13] = tested on: Mus musculus; assay: Effect on heart rate in C57BL/6 mouse at 63.01 umol/kg, po after 1 hr (reference value: 449 bpm); assay type: ADME, organism-based; settings: in vivo
[14] = tested on: Mus musculus; assay: Antihypertensive activity in C57BL/6 mouse assessed as reduction in systolic blood pressure at 63.01 umol/kg, po after 6 hrs (reference value: 126.2 mmHg); assay type: functional, Artery
[15] = tested on: Mus musculus; assay: Antihypertensive activity in C57BL/6 mouse assessed as reduction in systolic blood pressure at 63.01 umol/kg, po after 1 hr (reference value: 126.5 mmHg); assay type: functional, Artery
[16] = tested on: Rattus norvegicus; assay: Induction of hyperglycemia in streptozotocin-induced diabetic Sprague-Dawley rat assessed as increase in blood glucose level at 63.01 umol/kg, po after 24 hrs relative to control; assay type: organism-based; settings: in vivo; outline: as §1
[17] = tested on: Rattus norvegicus; assay: Antihyperglycemic activity in streptozotocin-induced diabetic Sprague-Dawley rat assessed as reduction in blood glucose level at 63.01 umol/kg, po after 6 hrs relative to control; assay type: functional; outline: as §1
[18] = tested on: Rattus norvegicus; assay: Antihyperglycemic activity in streptozotocin-induced diabetic Sprague-Dawley rat assessed as reduction in blood glucose level at 63.01 umol/kg, po after 3 hrs relative to control; assay type: functional; parameters: scale not given: the % may be the effect or the level left; outline: as §1
[19] = tested on: Rattus norvegicus; assay: Antihyperglycemic activity in streptozotocin-induced diabetic Sprague-Dawley rat assessed as reduction in blood glucose level at 63.01 umol/kg, po after 1 hr relative to control; assay type: functional; parameters: scale not given: the % may be the effect or the level left; outline: as §1
[20] = Induction of NO release in PBS buffer in presence of rat serum at pH 7.4 incubated for 3 hrs; parameters: concentration or dose not given beside the values; settings: pH 7.4, 3 h
[21] = tested on: Rattus norvegicus; assay: Induction of hyperglycemia in streptozotocin-induced diabetic Sprague-Dawley rat assessed as increase in blood glucose level at 63.01 umol/kg, po after 24 hrs relative to control; settings: in vivo
[22] = organism: Rattus norvegicus; assay: Activation of soluble guanylyl cyclase in rat superior mesenteric arteries assessed as reversal of phenylephrine-induced tone in presence of ODQ at 1 uM by wire myography
Outline: (§4)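 Denudation confirmed by no relaxation to acetylcholine (10 μM). Tone raised to 75% of maximal with phenylephrine (1−3 μM). Compounds added at 1 μM, without or with ODQ (10 μM), a soluble guanylyl cyclase inhibitor.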

[23] = organism: Rattus norvegicus; assay: Activation of soluble guanylyl cyclase in rat superior mesenteric arteries assessed as reversal of phenylephrine-induced tone at 1 uM by wire myography; outline: as §4
[24] = tested on: Mus musculus; assay: Antihypertensive activity in C57BL/6 mouse assessed as reduction in diastolic blood pressure at 63.01 umol/kg, po after 3 hrs; assay type: functional, organism-based; settings: Artery
[25] = tested on: Mus musculus; assay: Antihypertensive activity in C57BL/6 mouse assessed as reduction in systolic blood pressure at 63.01 umol/kg, po after 3 hrs (reference value: 118.3 mmHg); assay type: functional, Artery

Structure (SMILES)	Activity [1]	Activity [2]	Activity [4]	Activity [5]	Activity [6]	Activity [7]	Activity [8]	Activity [9]	Activity [10]	Activity [11]	Activity [12]	Activity [13]	Activity [14]	Activity [15]	Activity [16]	Activity [17]	Activity [18]	Activity [19]	Activity [20]	Activity [21]	further results
CCN(CC)/[N+]([O-])=N/OCOC(=O)c1ccc(CCNC(=O)c2cc(Cl)ccc2OC)cc1	Active	Active	63.6%	61.5%	54.5%	6.5%	6.1%	6%	4.2%	435 bpm	458 bpm	454 bpm	103.4 mmHg	96.8 mmHg	Non-toxic	Active	12.5%	20%	55.9%	Non-toxic	Activity [3]: inactive
CC(C)[C@H]1CC[C@H](C(=O)N[C@H](Cc2ccccc2)C(=O)OCCO[N+](=O)[O-])CC1			6.3%	3.9%	1.3%	9.2%	7.7%	7.5%	6.7%	435 bpm	458 bpm	454 bpm	103.4 mmHg	129.9 mmHg	Non-toxic	20.5%	13.4%	8.2%	1.9%	Non-toxic	Activity [22]: inactive; Activity [23]: Active
COc1ccc(Cl)cc1C(=O)NCCc1ccc(C(=O)O)cc1 [MEGLITINIDE]																Active	8.8%	30.5%			Activity [3]: inactive
COc1ccc(Cl)cc1C(=O)NCCc1ccc(C(=O)OCCO[N+](=O)[O-])cc1	Active	Active	3.8%	2.6%	2.1%	9.4%	7.7%	7.2%	4.1%	435 bpm	458 bpm	454 bpm	103.4 mmHg	105.8 mmHg	Non-toxic	Active	12.5%	20%	2.3%	Non-toxic	Activity [3]: inactive
CC(C)[C@H]1CC[C@H](C(=O)N[C@H](Cc2ccccc2)C(=O)OCO/N=[N+](/[O-])N2CCCC2)CC1		Active	65.3%	50.1%	40.2%	59.9%	52.7%	6.8%	6.7%	435 bpm	458 bpm	454 bpm	134.3 mmHg	108.4 mmHg	48.7%	inactive	22.6%	8.1%	47.2%		Activity [24]: inactive; Activity [25]: 106.2 mmHg
CCN(CC)/[N+]([O-])=N\OCOC(=O)[C@@H](Cc1ccccc1)NC(=O)[C@H]1CC[C@H](C(C)C)CC1	Active	Active	72.2%	57.2%	44.9%	61.3%	58.8%	5.1%	4.4%	435 bpm	458 bpm	454 bpm	134.4 mmHg	113 mmHg	Non-toxic	34.1%	23.5%	21.1%	50.2%	Non-toxic	Activity [22]: inactive; Activity [23]: Active; Activity [25]: 98.1 mmHg
CC(C)[C@H]1CC[C@H](C(=O)N[C@H](Cc2ccccc2)C(=O)O)CC1 [NATEGLINIDE]																30.6%	26.4%	13.8%			
COc1ccc(Cl)cc1C(=O)NCCc1ccc(C(=O)OCO/N=[N+](\[O-])N2CCCC2)cc1	Active	Active	60.5%	59.2%	37.6%	8.9%	7.2%	5.7%	5.1%	435 bpm	458 bpm	454 bpm	103.4 mmHg	90.3 mmHg	Non-toxic		12.5%	20%	51.7%	Non-toxic	Activity [3]: inactive
